Each structure is given as a SMILES string.

The data set can be described thus: Toxicity liver stage against HepG2, at 10uM. Format: cell-based. Also on record: test concentration 10 uM, cell line HepG2-A16-CD81EGFP. Particulars: human, HepG2-A16-CD81EGFP cells; read-out: INHIBITION
Put shortly: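 Uninfected HepG2-A16-CD81EGFP cells, 3 × 10^3 per well, 1536-well, plated on prespotted compound at 10 μM final, parasite-free screening media added to match infected plates; puromycin 10 μM positive, DMSO 0.5% negative; run in parallel with 48 h PbLuc assay at 37 °C, 5% CO2; viability by CellTiter-Glo luminescence, normalized to controls.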
Regarding `CC(C)(C)c1cn(C[C@H]2CC3CCN2C[C@@H]3C(=O)N2CCOCC2)nn1` (some centres not stated), the cytotoxicity at 10 µM is -3.37%.

As for `COC1CN(CCO)S(=O)(=O)c2ccccc21` (configuration not stated), the cytotoxicity at 10 µM stood at 3.54%.

Turning to `O=C(NC1CC1)c1nc(COc2ccc3c(c2)OCO3)no1`, the cytotoxicity at 10 µM was determined as 3.97%.

On to `COC(=O)N1CCC(CNC(=O)C2CCN(S(C)(=O)=O)CC2)CC1`, for which the cytotoxicity at 10 µM is -2.72%.

As to `CC(=O)c1ccc(S(=O)(=O)NCC2CCN(c3cnccn3)CC2)cc1`, the cytotoxicity at 10 µM stood at 0.723%.

Regarding `O=C(CC1CCC2(CC1)CCN(Cc1nccs1)CC2)N1CC=CC1`, the cytotoxicity at 10 µM is -4.35%.

In the case of `CN1CCc2c(C#N)c(NCCN3CCOCC3)n3cnnc3c2C1`, the cytotoxicity at 10 µM is -2.84%.

Take `N#Cc1cc(C#N)c(SCC(=O)Nc2ccc(F)cc2)nc1N`: the cytotoxicity at 10 µM is -0.506%.

For `Cc1cccc(-c2nccnc2C2CCCN(C)C2)c1C` (configuration not stated), the cytotoxicity at 10 µM turned out to be 5.62%.

As to `Cc1nc(N)cc(C2CN(C(=O)c3cscn3)CCO2)n1` (configuration not stated), the cytotoxicity at 10 µM is 7.03%.

Turning to `c1cc(-c2cncc(C3CCNCC3)n2)n[nH]1`, the cytotoxicity at 10 µM is 3.42%.

On to `Cc1noc(C)c1-c1ccnc(C2CCN(S(=O)(=O)N(C)C)CC2)c1`, for which the cytotoxicity at 10 µM is -25%.

On to `CNc1cncc(C2CCCN2S(=O)(=O)c2ccc(F)cc2)n1` (configuration not stated), for which the cytotoxicity at 10 µM was -3.21%.

For the compound `COc1ccc(CN2CCC(c3nccnc3-n3ccnc3)CC2)cc1`, the cytotoxicity at 10 µM was -27.4%.

In the case of `CN(C)Cc1ccnc(C2CN(Cc3nccs3)CCO2)n1` (configuration not stated), the cytotoxicity at 10 µM was -2.61%.

As to `CNC(=O)C1(c2cnccn2)CCCN1C(=O)c1ccccc1` (configuration not stated), the cytotoxicity at 10 µM was -20.6%.

Consider `CNc1cccc(C2CCCN(C(=O)c3cccnc3)C2)n1` (configuration not stated), for which the cytotoxicity at 10 µM was -16.6%.

As for `CN(C)Cc1ccnc(C2CCCN2Cc2ccc3ncccc3c2)n1` (configuration not stated), the cytotoxicity at 10 µM was determined as 0.026%.

As for `COc1cc2nc3n(c(=O)c2cc1OC)CCN(C(=O)C1CC1)CC3`, the cytotoxicity at 10 µM is -13.6%.

For `CC(C)C(=O)N1CCC(c2nc(O)cc(-c3ccncc3)n2)CC1`, the cytotoxicity at 10 µM was -5.41%.

Consider `COc1ccc(CN2CC[C@H](NC(C)=O)[C@@H](O)CC2)c(OC)c1`, for which the cytotoxicity at 10 µM was -7.49%.

On to `O=C(c1ccc2c(c1)OCO2)N1CCC(C(=O)O)(c2ccccc2)CC1`, for which the cytotoxicity at 10 µM is 7.33%.

Take `O=C1NC2(Cc3ccccc31)CN(CC1CCOCC1)C2`: the cytotoxicity at 10 µM stood at 14%.

As to `Cc1cc(C2CCCN2C(=O)COc2ccc(CC#N)cc2)on1` (configuration not stated), the cytotoxicity at 10 µM is -49.6%.

As to `CCN(Cc1cccc(C(N)=O)c1)c1ccccc1`, the cytotoxicity at 10 µM was determined as 2.91%.

In the case of `COc1ccc2c(c1)OCC(CNC1CCc3ncnn3C1)=C2` (configuration not stated), the cytotoxicity at 10 µM came out at 4.4%.

`CC(C(=O)Nc1cccc(C(F)(F)F)c1)N(C)CCN1CCOCC1` (configuration not stated): the cytotoxicity at 10 µM was 9.54%.

Consider `N#Cc1ccc(Cl)cc1N1CCC(OC2CCOCC2)CC1`, for which the cytotoxicity at 10 µM was determined as 3.99%.

With `Cc1cc(C2CCCN2C(=O)CN2CCc3ccccc32)on1` (configuration not stated), the cytotoxicity at 10 µM was found to be 2.74%.

With `CC(C)n1nc2c(cc1=O)CN(c1nc3ccccc3s1)CC2`, the cytotoxicity at 10 µM is -1.99%.

Take `Cc1csc(CNCC2CCCN(C(=O)OC(C)(C)C)C2)n1` (configuration not stated): the cytotoxicity at 10 µM was -6.82%.

On to `Cc1nnc2n1CCN(CC(=O)NC(C)c1cccc3ccccc13)C2` (configuration not stated), for which the cytotoxicity at 10 µM was found to be 7.15%.

For `COC(C(=O)NC1CCN(S(C)(=O)=O)CC1)c1ccccc1` (configuration not stated), the cytotoxicity at 10 µM was -4.68%.

Regarding `CS(=O)(=O)CCC(=O)Nc1cc(Cl)c(Cl)cn1`, the cytotoxicity at 10 µM stood at 4.52%.

Turning to `CC(C)n1c(C2CCCN(CC(=O)NC3CC3)C2)nc2ccccc21` (configuration not stated), the cytotoxicity at 10 µM was -5.54%.

On to `COc1ccccc1C1(CNc2ccnc(C(=O)N(C)C)c2)CC1`, for which the cytotoxicity at 10 µM was -1.67%.

Turning to `COCCNC(=O)c1cc(F)ccc1NS(C)(=O)=O`, the cytotoxicity at 10 µM is -1.23%.

As to `NS(=O)(=O)NCC1(c2ccccc2Br)CC1`, the cytotoxicity at 10 µM is 2.91%.

On to `Cc1cccc(C2CCCN2Cc2nc(N)nc(N(C)C)n2)c1C` (configuration not stated), for which the cytotoxicity at 10 µM is -12.5%.

For the compound `O=C(NCC1(Sc2ccccc2)CC1)c1ccc(=O)[nH]n1`, the cytotoxicity at 10 µM amounted to 1.52%.

For the compound `Cc1nc(NC(=O)NC(CS(C)(=O)=O)c2ccccc2)sc1C` (configuration not stated), the cytotoxicity at 10 µM was -1.32%.

Consider `CN1CCN(c2ccc(Cl)cc2NC(=O)c2ccco2)CC1`, for which the cytotoxicity at 10 µM was -2.14%.

Consider `CN1CCN(c2ccccc2NC(=O)NCCc2ccc(O)cc2)CC1`, for which the cytotoxicity at 10 µM is -0.37%.

With `COc1cccc(CC2CCCN2CC(N)=O)c1` (configuration not stated), the cytotoxicity at 10 µM is -55.6%.

In the case of `CCN(CCC(=O)OC)S(=O)(=O)c1cnc2c(c1)c(C)nn2C`, the cytotoxicity at 10 µM was -15.2%.

As for `COCCN1CCC(c2nc3ccccc3[nH]2)CC1`, the cytotoxicity at 10 µM came to 0.575%.

Take `CCCn1nnnc1CN(c1ccc(C)cc1)C(C)C`: the cytotoxicity at 10 µM worked out at 4.15%.

Turning to `CC(=O)NCC1CCN(C(=O)c2c[nH]c3cc(Cl)ccc23)CC1`, the cytotoxicity at 10 µM was found to be 7.07%.

On to `Cc1cc(CN2CCc3nn(C(C)C)c(=O)cc3C2)no1`, for which the cytotoxicity at 10 µM was -13.8%.

As to `Cc1cc(CNC(=O)NC(C)c2ccc(N3CCOCC3)cc2)no1` (configuration not stated), the cytotoxicity at 10 µM was -17.4%.

Take `Cc1csc2ncc(-c3ccnc(N4CCN(C)CC4)n3)c(=O)n12`: the cytotoxicity at 10 µM was 9.43%.

Regarding `CCn1ncnc1CN1CCc2[nH]cnc2C1c1ccccn1` (configuration not stated), the cytotoxicity at 10 µM was -9.38%.

For `O=C(Nc1ccccc1)c1cc2n(n1)CCCN(C(=O)N1CCCC1)C2`, the cytotoxicity at 10 µM was -70.3%.

Take `CCc1noc(C2CC(=O)N(CCN(C)C)C2)n1` (configuration not stated): the cytotoxicity at 10 µM is -10.1%.

As for `CC(C)c1cc(C(=O)N2CCNCC2C(=O)NCc2ccncc2)on1` (configuration not stated), the cytotoxicity at 10 µM is -7.6%.

`O=C(C(c1ccc(F)cc1)N1CCCCC1)N1CCn2cncc2C1` (configuration not stated): the cytotoxicity at 10 µM is -0.628%.

Consider `c1cn(-c2ccc(CN3CCCC3)cc2)c(-c2cc3n(n2)CCNC3)n1`, for which the cytotoxicity at 10 µM is -14.3%.

As for `CN1CCC(n2nc(Cc3cccc(Cl)c3)nc2Cn2ccnc2)CC1`, the cytotoxicity at 10 µM was found to be 10.8%.

For `O=C(NC1CCCN(CCCc2ccccc2)C1)c1ccc(Cl)s1` (configuration not stated), the cytotoxicity at 10 µM was 57.5%.

Turning to `CCC[C@@H]1CN(Cc2cc3c(cc2OC)OCO3)C[C@H]1C(=O)O`, the cytotoxicity at 10 µM was -2.7%.

For `O=C(O)CSc1nnc(-c2ccco2)n1-c1ccccc1C(F)(F)F`, the cytotoxicity at 10 µM worked out at 3.41%.

For `CC(=O)N1C[C@H]2CNC[C@@]2(C(=O)NCCCOc2cccnc2)C1`, the cytotoxicity at 10 µM was -7.52%.

As for `Cc1ccc(C(=O)N2CCC3(CC2)c2ccccc2[C@@H](N)[C@@H]3O)cc1F`, the cytotoxicity at 10 µM was -0.685%.

Consider `O=C(O)c1ccnc(-c2ccnc(COc3cccc(F)c3)n2)c1`, for which the cytotoxicity at 10 µM was -2.31%.

On to `CC(=O)N1CCN(Cc2c(C)sc3ccccc23)CC(O)C1` (configuration not stated), for which the cytotoxicity at 10 µM stood at 14.4%.

Consider `Cc1ccc(-n2cc(CN3CCOCC(CN(C)C)C3)cn2)cc1C` (configuration not stated), for which the cytotoxicity at 10 µM was -19.8%.

On to `Cc1cc2cc(C(=O)N3CCN(CCO)[C@@H]4CS(=O)(=O)C[C@@H]43)ccc2o1`, for which the cytotoxicity at 10 µM is -0.357%.

`CN(Cc1ccc(OCC(=O)N2CCOCC2)cc1)S(C)(=O)=O`: the cytotoxicity at 10 µM is 4.64%.

As to `COc1cccc(-c2ncc(CN3CCOCC(O)C3)s2)c1` (configuration not stated), the cytotoxicity at 10 µM is -7.19%.

Turning to `Cc1cc(C)nc(N2CCC(NCCSc3nnnn3C)CC2)n1`, the cytotoxicity at 10 µM is -6.88%.

As for `CCOC(=O)C1(Cc2ccccc2)CCCN(Cc2nccn2CC)C1` (configuration not stated), the cytotoxicity at 10 µM is 8.82%.

With `CC(C)c1nccn1-c1cccc(C2CCCN(C3CCCC3)C2)n1` (configuration not stated), the cytotoxicity at 10 µM is 7.1%.

Take `CC(Nc1cccc(CN2CCOC2=O)c1)C(=O)Nc1ccccc1` (configuration not stated): the cytotoxicity at 10 µM is -6.42%.

Take `CC(O)CN1CCC(CNCc2cccc(OC(F)(F)F)c2)CC1` (configuration not stated): the cytotoxicity at 10 µM is -7.95%.

For `O=C(CCc1nccs1)N1CCN(c2ccc(Cl)cn2)CC1`, the cytotoxicity at 10 µM turned out to be 0.665%.

As for `CCSc1ccc(NC(=O)N2CCCC2c2ccncc2)cn1` (configuration not stated), the cytotoxicity at 10 µM is -8.88%.

Consider `Cc1nnc(N2CCCC(CS(N)(=O)=O)C2)c(C#N)c1C` (configuration not stated), for which the cytotoxicity at 10 µM was determined as 2.86%.

Consider `Cn1ccnc1CN1CCN(Cc2cc(C#N)ccc2F)CC1`, for which the cytotoxicity at 10 µM was -4.52%.

As for `COc1c(CNC2CCCc3ccccc32)c(C(C)C)nn1C` (configuration not stated), the cytotoxicity at 10 µM is -2.9%.

Turning to `Nc1nc(CN2CCCC(Cn3cncn3)C2)nc2ccccc12` (configuration not stated), the cytotoxicity at 10 µM is -8.21%.

`Cc1cnn(CC2CN(CC(=O)N(C)Cc3cccs3)CCO2)c1` (configuration not stated): the cytotoxicity at 10 µM stood at 6.28%.

For `CCCc1n[nH]c(C2CN(CCCS(C)(=O)=O)CCO2)n1` (configuration not stated), the cytotoxicity at 10 µM was -2.38%.

For `O=C(NCc1nnc2n1CCCCC2)N1CCc2sccc2C1`, the cytotoxicity at 10 µM amounted to 0.553%.

On to `COc1ccc(CNC(=O)N2CCN(CC(O)C3CC3)CC2)cc1` (configuration not stated), for which the cytotoxicity at 10 µM came to 7.11%.

As to `COc1ccc(CN(Cc2cncn2C)CC2CCCO2)cc1` (configuration not stated), the cytotoxicity at 10 µM was -4.47%.

As for `Cc1cccc(CN(Cc2cccnc2)C2CC(C)(C)NC(C)(C)C2)n1`, the cytotoxicity at 10 µM is -5.11%.

On to `Cc1cnccc1-c1cnn(CCNC(=O)c2ccccn2)c1C1CC1`, for which the cytotoxicity at 10 µM was 56.3%.

As to `Cc1csc(CN2CCC[C@]3(C[C@H](Oc4ccccn4)CO3)C2)n1`, the cytotoxicity at 10 µM is -14%.

Turning to `Cn1ccnc1CN1CCC2(CCC(=O)N2CCN2CCCC2)CC1`, the cytotoxicity at 10 µM is -0.171%.

Turning to `c1cnc(N2CCO[C@H]3CN(CC4CC4)C[C@H]32)nc1`, the cytotoxicity at 10 µM was determined as 5.03%.

As for `CN(C)C(=O)CC1CC2(CCN(CC3CC3)CC2)c2cc(F)ccc21` (configuration not stated), the cytotoxicity at 10 µM came out at 3.37%.

In the case of `Cc1cc(N(C)C)nc(C2CCNC2)n1` (configuration not stated), the cytotoxicity at 10 µM is 0.812%.

Take `Cc1ccc(N2CC[C@H]3OCC[C@@]3(C(=O)NC(C)C)C2)nn1`: the cytotoxicity at 10 µM was -11.7%.

On to `Cn1nnc2c1CCN(Cc1ccncc1)C2COCC1CC1` (configuration not stated), for which the cytotoxicity at 10 µM amounted to 5.29%.

For the compound `Cc1ccc(N2CCC3(CCN(C(=O)N(C)C)CC3)CC2)nn1`, the cytotoxicity at 10 µM came out at 5.73%.

Take `COc1ccc(N2CCN(C(=O)C3[C@H]4CNC[C@@H]34)CC2(C)C)cc1` (some centres not stated): the cytotoxicity at 10 µM worked out at 12.1%.

In the case of `CNCc1cc(F)ccc1Oc1ccc(Cl)cc1`, the cytotoxicity at 10 µM is -8.74%.

The values are drawn from ChEMBL document CHEMBL4513216, “Probing the Open Global Health Chemical Diversity Library for Multistage-Active Starting Points for Next-Generation Antimalarials” (ACS Infect Dis, 2020).
